PMC5466536 (British Journal of Pharmacology, 2017)
Values joined by “and” are separate entries in the source; they are usually repeats but may differ in a detail not shown here. Equal entries are not always repeated.

Assays:
HCtAEC monolayer = assay: Permeability assay; format: cell-based, human; settings: for effect on the ASP4058‐mediated inhibition of endothelial permeability: ASP4058 100 nM, TASP0277308 pretreated 1 h, EHop‐016 30 min
Summary of the method: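 HCtAECs (10^5 per well) grown overnight on collagen-coated Transwell inserts (0.4 μm pore) in growth medium, then overnight in serum-free defined medium. Compound or vehicle (0.1% DMSO) added to both compartments for 1 h. 250 μg·mL−1 FITC-dextran (2000 kDa) then added to the upper compartment; diffusion into the lower compartment read after 1 h (ex 490/em 520 nm). Antagonist pretreatment 1 h or Rac inhibitor 30 min, before 100 nM agonist. Duplicates, 37°C.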

[1] = molecular target: S1P1 receptors expressed on HCtAEC (Homo sapiens, UniProt P21453); assay: S1P1 receptor internalization assay; format: cell-based; settings: mean ± SEM, n = 5
Summary of the method: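 HCtAECs (10^5 per well) seeded overnight, then exposed for 1 h at 37°C to test compound diluted in serum-free defined medium. Cells washed in ice-cold PBS and detached with Accutase. Staining with mouse anti-S1P1 (30 min on ice), then PE anti-mouse IgG; IgG2b isotype control; dead cells excluded by 7-AAD or SYTOX Blue. Isotype-subtracted geoMFI normalized to vehicle, expressed as % of control.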

[2] = rats, oral, 14 days at 0.1 mg·kg^−1; ref Yamamoto et al., 2014; cited from earlier work
[3] = test system: THP‐1 cells across HCtAEC monolayer; assay: Trans‐endothelial migration assay; format: cell-based, human; settings: MCP‐1 100 ng·mL^−1, 3 h
Summary of the method: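 HCtAECs (10^5 per well) grown overnight on Transwell inserts (5.0 μm pore) in growth medium. Compound in serum-free defined medium, or vehicle (0.1% DMSO), added to both compartments. At the same time, THP-1 cells (5 × 10^5) added above and MCP-1 (100 ng·mL−1) below. After 3 h at 37°C, migrated cells quantified by ATP luminescence. Antagonist co-added with 100 nM agonist; duplicates.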

[4] = test system: IA walls at ACA‐OA bifurcation; assay: In vivo vascular permeability assay; set-up: species or system Sprague–Dawley rats; settings: day 7, BAPN
Summary of the method: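 Rats after IA induction, with 3-aminopropionitrile to facilitate formation, dosed p.o. once daily from just after surgery; vehicle 0.5% methylcellulose. On day 7, under deep anaesthesia, Evans blue (45 mg·kg−1) injected intra-arterially via the right common carotid (proximal side clamped), then 4% paraformaldehyde perfusion. Age-matched Sprague–Dawley rats served as controls. Frozen sections imaged confocally (ex 620/em 680 nm); stained area thresholded, particles >4 pixel square counted.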

[5] = test system: intracranial aneurysm (IA); assay: Non‐human primate model of IAs; format: in vivo; settings: Macaca fascicularis, 0.1 mg·kg^−1 once daily, 52 weeks, n = 3
Summary of the method: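 Female Macaca fascicularis (11 years old, 3.4 kg average), held under a 12 h light–dark cycle. IAs induced by two-step surgery at a 2 week interval. Test compound given once daily. At 52 weeks, five intracranial bifurcation sites per animal examined for IA formation, scored as breakage of the lamina elastica.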

[6] = Plasma concentration of ASP4058 in rat aneurysm model; format: in vivo, rats
Summary of the method: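 Rats dosed orally at 0.01 mg·kg−1 for 12 weeks. Plasma collected just before and 1, 2, 4, 8 and 24 h after the last dose. Plasma separated by centrifugation and stored at −20°C or lower. Samples prepared by protein precipitation and quantified by HPLC–tandem mass spectrometry.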

THP‐1 cells = assay: Chemotaxis assay; format: cell-based, human; settings: 100 nM ASP4058, MCP‐1 10 ng·mL^−1, 3 h
Summary of the method: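 Migrated-cell Transwell assay (5.0 μm pore) without an endothelial layer. Test compound diluted in RPMI 1640 with 0.1% fatty-acid-free BSA; compound or vehicle (0.1% DMSO) added to both compartments. THP-1 cells (5 × 10^5 per well) added to the upper and MCP-1 (10 ng·mL−1) to the lower compartment simultaneously. After 3 h at 37°C, migrated cells quantified by ATP-based luminescence; duplicates.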

hS1P1 = settings: S1P2, S1P3, S1P4 versus S1P1/S1P5; ref Yamamoto et al., 2014; cited from earlier work
Systemic blood pressure = format: in vivo, Sprague–Dawley rats; settings: rats
Summary of the method: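 Oral dosing after IA induction, vehicle 0.5% methylcellulose. Blood pressure measured in conscious rats by tail-cuff, without anaesthesia. Systolic, mean and diastolic values each taken as the mean of at least three measurements.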

[7] = molecular target: S1P1 receptors in HCtAECs (Homo sapiens, UniProt P21453); assay: cAMP assay; format: cell-based
Summary of the method: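 HCtAECs seeded at 2 × 10^4 per well and kept overnight. Test compound diluted in HBSS (pH 7.2) containing 5 mM HEPES (pH 7.5), 0.1% fatty-acid-free BSA and 0.5 mM IBMX. Cells stimulated with 1 μM forskolin plus compound for 20 min at 37°C. Lysis in HEPES/CaCl2/Triton X-100 buffer; cAMP measured with a LANCE cAMP kit. Duplicates.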

[8] = test system: intracranial aneurysm (IA); assay: Rat IA model, histological analysis of induced IAs; format: in vivo, Sprague–Dawley rats; settings: for growth (size) of induced IAs: KRP‐203 0.01 and BAF312 0.3 mg·kg^−1 daily
Summary of the method: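 IA induced at the right ACA-OA bifurcation, contralateral to carotid ligation. Rats randomized and given test compound p.o. (suspended in 0.5% methylcellulose) throughout. Specimens prepared at 12 weeks; 5 μm sections immunostained. Aneurysm size and infiltrating macrophage number assessed.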

[9] = test system: lymphocytes / monocytes in peripheral blood; assay: Peripheral blood lymphocyte and monocyte count in rat IA model; format: in vivo, Sprague–Dawley rats; settings: rats
Summary of the method: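 Oral dosing after IA induction. Agonist suspended in 0.5% methylcellulose; antagonist suspended in 5% arabic gum and given twice daily. Peripheral lymphocyte and monocyte counts taken after the dosing period (4 weeks for the antagonist).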

[10] = p.o., 12 weeks after IA induction
[11] = KRP‐203 0.01 or BAF312 0.3 mg·kg^−1, 4 weeks after IA induction
[12] = TASP0277308 100 or 300 mg·kg^−1 p.o. twice daily, 4 weeks
[13] = rats, TASP0277308 100 or 300 mg·kg^−1 p.o. twice daily, 4 weeks, BAPN

Sequence of S1P1 receptors expressed on HCtAEC (P21453 whole entry): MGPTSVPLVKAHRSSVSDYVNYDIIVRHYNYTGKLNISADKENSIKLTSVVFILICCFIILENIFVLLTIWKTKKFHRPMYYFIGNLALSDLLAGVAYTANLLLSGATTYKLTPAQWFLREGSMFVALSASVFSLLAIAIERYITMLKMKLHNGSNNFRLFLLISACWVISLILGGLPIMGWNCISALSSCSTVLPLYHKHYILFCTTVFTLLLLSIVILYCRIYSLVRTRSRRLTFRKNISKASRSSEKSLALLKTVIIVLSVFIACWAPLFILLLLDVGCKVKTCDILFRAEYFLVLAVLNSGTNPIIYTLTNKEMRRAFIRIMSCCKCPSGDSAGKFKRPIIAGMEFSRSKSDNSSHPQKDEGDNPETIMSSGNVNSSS
Sequence of S1P1 receptors in HCtAECs (P21453 whole entry): as above

CCn1c2ccccc2c2cc(Nc3ccnc(NCCCN4CCOCC4)n3)ccc21 [EHop‐016]
effect on the ASP4058‐mediated inhibition of endothelial permeability (HCtAEC monolayer): ameliorated the effect of ASP4058 on permeability

C[C@H](Oc1ccc(-c2nc(-c3ccc4[nH]cnc4c3)no2)cc1C(F)(F)F)C(F)(F)F.Cl [ASP4058, 5‐{5‐[3‐(trifluoromethyl)‐4‐{[(2S)‐1,1,1‐trifluoropropan‐2‐yl]oxy}phenyl]‐1,2,4‐oxadiazol‐3‐yl}‐1H–benzimidazole hydrochloride]
S1P1 receptor expression level on HCtAECs (surface, δ geoMFI) ([1]; 100 nM ASP4058, 1 h): 86 ± 14 % of control | S1P1 receptor expression level on HCtAECs (surface, δ geoMFI) ([1]; 1000 nM ASP4058, 1 h): 23 ± 4.3 % of control | plasma concentration at the maximum [2]: 16.4 ± 0.463 ng/mL | plasma concentration at the maximum (equivalent) [2]: 37.1 ± 1.05 nM | MCP‐1‐induced trans‐endothelial migration of THP‐1 cells [3]: concentration‐dependently inhibited | Evans blue leakage (stained area) at the ACA‐OA bifurcation after IA induction ([4]; rats, 0.1 mg·kg^−1 p.o. once daily): almost complete suppression | Evans blue leakage (stained area) at the ACA‐OA bifurcation after IA induction ([4]; rats, 0.01, 0.1 mg·kg^−1 p.o. once daily): dose‐dependently ameliorated | IA formation compared with the vehicle‐treated group [5]: tended to be suppressed | Plasma concentration, 4 h ([6]; 0.01 mg·kg^−1, 12 weeks, 4 h after last administration, mean ± SEM, n = 3): 8.8 ± 1.6 nM | Plasma concentration, 24 h ([6]; 0.01 mg·kg^−1, 12 weeks, 24 h after last administration, mean ± SEM, n = 3): 4.5 ± 0.6 nM | Plasma concentration, Pre ([6]; 0.01 mg·kg^−1, 12 weeks, just before last administration, mean ± SEM, n = 3): 5.4 nM and 5.4 ± 0.7 nM | concentration at 1 h ([6]; plasma, oral, 0.01 mg·kg^−1): 6.3 ± 0.9 nM | concentration at 2 h ([6]; plasma, oral, 0.01 mg·kg^−1): 4.9 ± 1.6 nM | concentration at 4 h ([6]; plasma, oral, 0.01 mg·kg^−1): 8.8 nM | concentration at 8 h ([6]; plasma, oral, 0.01 mg·kg^−1): 7.9 ± 1.4 nM | concentration at 24 h ([6]; plasma, oral, 0.01 mg·kg^−1): 4.5 nM | leakage of FITC‐dextran (2000 kDa) across the endothelial monolayer (HCtAEC monolayer; 10 nM ASP4058, 1 h treatment, 1 h diffusion, concentration‐dependent): statistically significant inhibition | MCP‐1‐dependent migration (chemotaxis) of THP‐1 cells without HCtAEC monolayer (THP‐1 cells): failed to inhibit | potency for other S1P receptor subtypes relative to S1P1 and S1P5 (times less) (hS1P1): at least 100 times | blood pressure (Systemic blood pressure; ASP4058 0.1 mg·kg^−1 started 1 week after induction, measured at 7 weeks): without affecting the blood pressure | systemic blood pressure (Systemic blood pressure; ASP4058 p.o. for 12 weeks after IA induction): without significantly influencing | IC50 [7]: 2.1 nM | IA development measured by the size of the IA induced ([8]; rat model, p.o. during entire period of IA induction, 12 weeks): dose‐dependently suppressed IA development | incidence of IAs ([8]; rat model, p.o. during whole period, 12 weeks): did not affect the incidence | dose at which the suppressive effect on the size of the IA was observed ([8]; rat model, p.o., 12 weeks): 0.01 mg/kg | macrophage infiltration in the lesion ([8]; rat model, p.o., 12 weeks after induction): inhibited the macrophage infiltration | expression of MCP‐1 in the IA lesion ([8]; rats, ASP4058 0.03 mg·kg^−1, immunostaining): almost completely suppressed | IA‐associated degenerative change of the media (thinning of smooth muscle layer) ([8]; rats, ASP4058 0.03 mg·kg^−1, α‐SMA staining, 12 weeks): ameliorated the IA‐associated degenerative change of the media | enlargement of pre‐existing aneurysm ([8]; rats, ASP4058 0.1 mg·kg^−1 once daily started 1 week after IA induction, examined at 7 weeks, BAPN): significantly inhibited the enlargement | peripheral lymphocyte number ([9]; ASP4058 0.01 mg·kg^−1 p.o., 12 weeks): did not decrease | monocyte count in peripheral blood ([9]; ASP4058 p.o., 12 weeks after IA induction): without significantly influencing | dose at which the decrease in lymphocyte count reached a plateau [9, 10]: 0.1 mg/kg | dose suppressing the lymphocyte number in peripheral blood [9, 10]: higher than 0.03 mg·kg^−1

CCc1cc(/C(C)=N/OCc2ccc(C3CCCCC3)c(C(F)(F)F)c2)ccc1CN1CC(C(=O)O)C1 [BAF312, 1‐{4‐[(1E)‐N‐{[4‐cyclohexyl‐3‐(trifluoomethyl)benzyl]oxy}ethanimidoyl]‐2‐ethylbenzyl}azetidine‐3‐carboxylic acid, reference compound]
systemic blood pressure (Systemic blood pressure; [11]): without influencing | growth (size) of induced IAs ([8]; rats, 4 weeks, BAPN): significantly suppressed the growth

Cl.NC(CO)(CO)CCc1ccc(Sc2cccc(OCc3ccccc3)c2)cc1Cl [KRP‐203, 2‐amino‐2‐[2‐(4‐{[3‐(benzyloxy)phenyl]sulfanyl}‐2‐chlorophenyl)ethyl]propane‐1,3‐diol hydrochloride, reference compound]
systemic blood pressure (Systemic blood pressure; [11]): without influencing | growth (size) of induced IAs ([8]; rats, 4 weeks, BAPN): significantly suppressed the growth

CCCCCCCCc1ccc(CCC(N)(CO)CO)cc1.Cl [fingolimod, 2‐amino‐2‐[2‐(4‐octylphenyl)ethyl]propane‐1,3‐diol hydrochloride, reference compound]
systemic blood pressure (Systemic blood pressure; fingolimod for 4 weeks after IA induction): without influencing | size of IAs induced ([8]; rats, fingolimod daily during whole period, 4 weeks, BAPN): significantly exacerbated the IA size

CCn1c(Oc2cccc(N3CCN(C)CC3)c2)nnc1[C@@H](C)NS(=O)(=O)c1ccc(Cl)c(Cl)c1 [TASP0277308, 3,4‐dichloro‐N‐[(1R)‐1‐{4‐ethyl‐5‐[3‐(4‐methylpiperazin‐1‐yl)phenoxy]‐4H‐1,2,4‐triazol‐3‐yl}ethyl]benzenesulfonamide, reference compound]
effect on the ASP4058‐mediated inhibition of endothelial permeability (HCtAEC monolayer): reversed | systemic blood pressure (Systemic blood pressure; [12]): without influencing | macrophage infiltration in IA lesions [8, 13]: did not suppress | size of the IA [8, 13]: did not suppress either the macrophage infiltration in IA lesions or reduce the size | peripheral lymphocyte count [9, 12]: potently decreased | peripheral monocyte count [9, 12]: without influencing
